Results as given in ChEMBL document CHEMBL1158577, “Role of hydrophobic substituents on the terminal nitrogen of histamine in receptor binding and agonist activity: development of an orally active histamine type 3 receptor agonist and evaluation of its antistress activity in mice” (J Med Chem, 2010).

Columns and labels:
Histamine H3 receptor [1] = molecular target: T1, Histamine H3 receptor (Homo sapiens, UniProt Q9Y5N1); test: Displacement of [3H[N-alpha-methylhistamine form human recombinant histamine H3 receptor expressed in CHO cells after 1 hr by liquid scintillation counting; assay type: cell-based
T1 sequence (Q9Y5N1 whole entry): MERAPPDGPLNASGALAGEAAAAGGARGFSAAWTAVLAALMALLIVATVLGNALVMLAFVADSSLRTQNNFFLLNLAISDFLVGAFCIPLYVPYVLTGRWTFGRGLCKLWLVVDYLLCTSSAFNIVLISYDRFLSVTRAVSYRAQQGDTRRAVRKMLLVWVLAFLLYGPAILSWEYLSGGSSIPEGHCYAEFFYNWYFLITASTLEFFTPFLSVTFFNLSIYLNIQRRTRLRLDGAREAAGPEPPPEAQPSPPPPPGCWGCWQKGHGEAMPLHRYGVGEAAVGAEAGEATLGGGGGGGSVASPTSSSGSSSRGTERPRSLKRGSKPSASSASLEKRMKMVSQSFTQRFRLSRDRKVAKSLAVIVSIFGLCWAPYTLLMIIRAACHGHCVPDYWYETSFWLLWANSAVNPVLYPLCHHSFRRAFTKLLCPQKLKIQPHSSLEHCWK
In short: (§1)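 Used CHO cells stably expressing the human H3R for both affinity (pKi) and functional agonist measurements. Each value is the mean ± SEM of n = 3.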

Histamine H3 receptor [2] = molecular target: T1, Histamine H3 receptor; test: Agonist activity at human recombinant histamine H3 receptor expressed in CHO cells assessed as [35S]GTPgammaS binding after 1 hr by liquid scintillation counting; assay type: functional, cell-based; conditions: read-out: EC50; in short: as §1
Histamine H3 receptor [3] = molecular target: T1, Histamine H3 receptor; test: Agonist activity at human recombinant histamine H3 receptor expressed in CHO cells assessed as [35S]GTPgammaS binding at 10 nM after 1 hr by liquid scintillation counting relative to (R)-alpha-methylhistamine; assay type: functional, cell-based
In short: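 CHO cells stably expressing human H3R. Agonist response is given as a percent of the response to the reference H3R agonist. Results are mean ± SEM, n = 3.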

Mus musculus [4] = test: In-vivo agonist activity at histamine H3 receptor in ddY mouse assessed as N-tele-methylhistamine level per gram of brain at 30 mg/kg, po by gas chromatography (RVb = 315 +/- 20 ng); assay type: functional, organism-based; parameters: dose 30 mg/kg
Mus musculus [5] = test: In-vivo agonist activity at histamine H3 receptor in ddY mouse assessed as N-tele-methylhistamine level per gram of brain at 5 mg/kg, po by gas chromatography (RVb = 315 +/- 20 ng); assay type: functional, organism-based; parameters: dose 5 mg/kg
Mus musculus [6] = test: In-vivo agonist activity at histamine H3 receptor in ddY mouse assessed as N-tele-methylhistamine level per gram of brain at 1 mg/kg, po by gas chromatography (RVb = 315 +/- 20 ng); assay type: functional, organism-based; parameters: dose 1 mg/kg

Row | Ki (Histamine H3 receptor [1]) [nM] | EC50 (Histamine H3 receptor [2]) [nM] | Activity (Histamine H3 receptor [3]) [%] | SMILES | Nτ-methylhistamine level (Mus musculus [4]) [ng/g] | Nτ-methylhistamine level (Mus musculus [5]) [ng/g] | Nτ-methylhistamine level (Mus musculus [6]) [ng/g]
1 |  |  | 42 | c1ccc(NCCc2c[nH]cn2)cc1 |  |  | 
2 |  |  | 91 | N=C(N)SCCc1c[nH]cn1 | 98 | 133 | 239
3 |  |  | 59 | Cc1ccc(NCCc2c[nH]cn2)cc1C |  |  | 
4 | 24 | 65 | 56 | COc1ccc(NCCc2c[nH]cn2)cc1 |  |  | 

Continued, compound first:

Row | SMILES | Ki (Histamine H3 receptor [1]) [nM] | EC50 (Histamine H3 receptor [2]) [nM] | Activity (Histamine H3 receptor [3]) [%] | Nτ-methylhistamine level (Mus musculus [4]) [ng/g] | Nτ-methylhistamine level (Mus musculus [5]) [ng/g] | Nτ-methylhistamine level (Mus musculus [6]) [ng/g]
5 | Cc1ccc(NCCc2cnc[nH]2)cc1 | 14 | 88 |  |  |  | 
6 | CC(C)(C)c1ccc(NCCc2cnc[nH]2)cc1 | 0.89 | 1.6 |  |  |  | 
7 | FC(F)(F)c1ccc(NCCc2c[nH]cn2)cc1 | 1.1 | 19 | 56 |  |  | 
8 | c1nc(CCNC2CCCCC2)c[nH]1 | 1600 | 3400 | 31 |  |  | 
9 | CC(C)(C)c1cccc(NCCc2c[nH]cn2)c1 | 2.2 | 4.6 | 48 |  |  | 
